Residue numbers refer to the chain shown, from its start.

Test [1] concerns the target T1, GluRδ2^Lc R530K (Rattus norvegicus, UniProt Q63226, A654T/R530K).
T1 sequence (Q63226 24-1007 R530K/A654T): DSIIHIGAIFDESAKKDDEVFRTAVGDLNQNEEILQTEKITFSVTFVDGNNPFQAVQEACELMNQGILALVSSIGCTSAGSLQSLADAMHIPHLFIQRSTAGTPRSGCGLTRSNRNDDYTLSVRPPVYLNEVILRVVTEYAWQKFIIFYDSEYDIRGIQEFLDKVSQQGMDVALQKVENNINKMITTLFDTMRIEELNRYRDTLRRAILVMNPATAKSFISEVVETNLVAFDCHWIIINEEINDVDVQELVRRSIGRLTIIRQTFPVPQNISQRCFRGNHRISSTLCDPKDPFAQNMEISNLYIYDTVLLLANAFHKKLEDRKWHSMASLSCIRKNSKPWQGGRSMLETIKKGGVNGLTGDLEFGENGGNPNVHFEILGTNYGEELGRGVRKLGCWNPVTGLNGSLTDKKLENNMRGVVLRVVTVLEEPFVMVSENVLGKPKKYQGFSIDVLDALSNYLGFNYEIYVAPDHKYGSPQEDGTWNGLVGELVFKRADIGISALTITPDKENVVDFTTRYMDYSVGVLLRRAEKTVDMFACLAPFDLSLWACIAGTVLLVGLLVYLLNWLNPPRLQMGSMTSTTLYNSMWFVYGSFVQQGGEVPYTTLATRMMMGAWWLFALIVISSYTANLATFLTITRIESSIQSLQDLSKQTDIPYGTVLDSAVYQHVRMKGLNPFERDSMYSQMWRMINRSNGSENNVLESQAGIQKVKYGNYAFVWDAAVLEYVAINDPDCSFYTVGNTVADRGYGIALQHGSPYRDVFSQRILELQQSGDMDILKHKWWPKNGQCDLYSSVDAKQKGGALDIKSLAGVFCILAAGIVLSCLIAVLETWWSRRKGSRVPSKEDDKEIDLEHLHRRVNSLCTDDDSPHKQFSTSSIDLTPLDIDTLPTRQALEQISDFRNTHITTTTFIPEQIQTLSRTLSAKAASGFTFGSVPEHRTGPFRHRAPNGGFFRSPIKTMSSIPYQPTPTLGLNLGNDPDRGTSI
Nature of the test: Two-electrode voltage-clamp recordings in Xenopus oocytes, GluRδ2^Lc R530K. Conditions: 3 mM Ca^2+; baseline spontaneously active current; ± SEM. It is filed as cell-based. The procedure, abridged: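 Oocytes expressing the Lc mutant were kept in 25 μM NASP to prevent cytotoxicity. Two-electrode voltage clamp at −40 mV and 23°C, 24–72 h after cRNA injection. Bath: 90 mM NaCl, 3 mM KCl, 0.5 mM BaCl2, 10 mM HEPES, pH 7.6. Choline or NMDG chloride balanced Cl− and osmolarity. Values are fold increase over the Ca2+-free spontaneously active baseline on applying 3 mM Ca2+, given as mean ± SEM over oocytes.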
In general terms: Two-electrode voltage clamp is typically applied to oocytes expressing channels or transporters.

The target in test [2] is T2, GluRδ2^Wt C811S (Rattus norvegicus, UniProt Q63226, C811S).
T2 sequence (Q63226 24-1007 C811S): T1 sequence (Q63226 24-1007 R530K/A654T) with K507R, T631A, C788S
Nature of the test: Two-electrode voltage-clamp recordings in Xenopus oocytes, GluRδ2^Wt C811S. It is filed as cell-based. Conditions: data not shown.

For `[Ca+2]` [Ca^2+, calcium], the “Ca^2+ potentiation (relative to baseline)” value in test [1] turned out to be 3.3 ± 0.20 fold.

For `N[C@H](CO)C(=O)O` [D-serine], in test [2], the “response to D-serine” value was “Neither the C811S mutation nor the triple P528C+L789C+C811S mutation resulted in measurable responses”.

For the origin of these results see PMC2806602 (The Journal of neuroscience : the official journal of the …, 2009).
